Peptide text beside a SMILES is read from it.
Key:
[1] = Clearance in Sprague-Dawley rat plasma at 3 mg/kg, iv bolus injection measured up to 240 mins by LC-MS/MS analysis; format: ADME, organism-based
Summary of the method: (§1)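 Male Sprague-Dawley rats (250−300 g, 8−10 weeks), jugular vein catheter placed 24 h before dosing, n = 3. Single i.v. bolus in 0.9% saline at 3 mg/kg. Blood drawn at 5, 10, 30, 60, 120, 240 min into K2-EDTA tubes. Plasma cleaned by acetonitrile precipitation and HLB, then quantified by LC-MS/MS.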

[2] = target: Angiotensin-converting enzyme 2 (Rattus norvegicus, UniProt Q5EGZ1); assay: Stability of the compound assessed as recombinant rat ACE2-mediated degradation measured up to 24 hrs by UPLC-MS analysis; format: ADME
Summary of the method: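 Recombinant rat ACE2 at 20 nM final in 100 mM Tris-HCl, 100 mM NaCl, 10 μM ZnCl2, pH 7.4. Peptide at 50 μM final with N,N-dimethylbenzamide internal standard, incubated 1, 2 and 24 h at 37 °C with shaking. Reaction stopped with EDTA; blank used pre-inactivated enzyme. Remaining peptide measured by UPLC-MS in SIM mode, oxidized forms summed; n = 3.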

Apelin receptor [3] = target: T1, Apelin receptor (Homo sapiens, UniProt P35414); assay: Agonist activity at human APJ receptor expressed in HEK293T cells co-expressing PDZ-Rho-Gef-RLucll and rGFP-CAAX assessed as induction of recruitment of Galpha12 to cell membrane using coelenterazine luciferase substrate incubated for 5 mins by BRET assay; format: functional, cell-based, HEK293
T1 sequence (P35414 whole entry): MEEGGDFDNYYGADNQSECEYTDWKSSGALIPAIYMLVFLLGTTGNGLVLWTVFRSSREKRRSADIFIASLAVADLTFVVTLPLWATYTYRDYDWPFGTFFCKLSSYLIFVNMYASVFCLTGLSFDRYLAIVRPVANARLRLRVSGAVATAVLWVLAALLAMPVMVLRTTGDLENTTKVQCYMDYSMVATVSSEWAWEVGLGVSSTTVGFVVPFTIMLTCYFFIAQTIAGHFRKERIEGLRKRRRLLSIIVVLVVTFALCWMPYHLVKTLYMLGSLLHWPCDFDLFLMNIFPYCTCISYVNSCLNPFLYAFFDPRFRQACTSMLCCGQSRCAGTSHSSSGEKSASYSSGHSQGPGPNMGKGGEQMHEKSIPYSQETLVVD

[4] = Stability in Sprague-Dawley rat plasma assessed as half life measured up to 24 hrs by UPLC-MS analysis; format: ADME, cell-free
Summary of the method: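 Peptide (6 μL of 1 mM aqueous solution) incubated with 27 μL male Sprague-Dawley rat plasma at 37 °C. Time points 0, 1, 2, 4, 7, 24 h, or 0–120 min for labile peptides. Reaction quenched with acetonitrile-ethanol containing N,N-dimethylbenzamide internal standard, filtered, then UPLC-MS. t1/2 from one-phase exponential decay; at least three experiments.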

[5] = AUCtot in Sprague-Dawley rat plasma at 3 mg/kg, iv bolus injection measured up to 240 mins by LC-MS/MS analysis; format: ADME, organism-based; design: route intravenous, dose 3 mg/kg, time <=240; conditions: in vivo, 4 h; summary of the method: as §1
Apelin receptor [6] = target: T1, Apelin receptor; assay: Displacement of [125I] [NIe75,Tyr77]Pyr-apelin-13 from YFP-tagged human APJ receptor expressed in HEK293 cells incubated for 1 hr by gamma counting analysis; format: cell-based
Apelin receptor [7] = target: T1, Apelin receptor; assay: Agonist activity at human APJ receptor expressed in HEK293 cells co-expressing Rlucll-beta-arrestin2 assessed as induction of beta-arrestin2 recruitment to receptor incubated for 30 mins by BRET assay; format: functional, cell-based
Apelin receptor [8] = target: T1, Apelin receptor; assay: Agonist activity at human APJ receptor expressed in HEK293T cells co-expressing Galphai1 RlucII assessed as dissociation of Galphai1 from Gbetta/gamma subunit measured using coelenterazine luciferase substrate incubated for 5 mins by BRET assay; format: functional, cell-based, HEK293
[9] = Half life in Sprague-Dawley rat plasma at 3 mg/kg, iv bolus injection measured up to 240 mins by LC-MS/MS analysis; format: ADME, organism-based; summary of the method: as §1
Rattus norvegicus = assay: Hypotensive effect in Sprague-Dawley rat assessed as drop in mean arterial blood pressure at 19.6 nmol/kg, iv bolus injection measured after 1 min; format: functional
Summary of the method: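 Male Sprague-Dawley rats (250−300 g) under ketamine/xylazine (87/13 mg/kg i.m.) on a thermostatic pad. Mean arterial pressure recorded through a right carotid catheter. Saline vehicle bolus given, then 5 min later the peptide i.v. at 19.6 nmol/kg (n = 5) or 65 nmol/kg.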

Sequence of Angiotensin-converting enzyme 2 (Q5EGZ1 whole entry): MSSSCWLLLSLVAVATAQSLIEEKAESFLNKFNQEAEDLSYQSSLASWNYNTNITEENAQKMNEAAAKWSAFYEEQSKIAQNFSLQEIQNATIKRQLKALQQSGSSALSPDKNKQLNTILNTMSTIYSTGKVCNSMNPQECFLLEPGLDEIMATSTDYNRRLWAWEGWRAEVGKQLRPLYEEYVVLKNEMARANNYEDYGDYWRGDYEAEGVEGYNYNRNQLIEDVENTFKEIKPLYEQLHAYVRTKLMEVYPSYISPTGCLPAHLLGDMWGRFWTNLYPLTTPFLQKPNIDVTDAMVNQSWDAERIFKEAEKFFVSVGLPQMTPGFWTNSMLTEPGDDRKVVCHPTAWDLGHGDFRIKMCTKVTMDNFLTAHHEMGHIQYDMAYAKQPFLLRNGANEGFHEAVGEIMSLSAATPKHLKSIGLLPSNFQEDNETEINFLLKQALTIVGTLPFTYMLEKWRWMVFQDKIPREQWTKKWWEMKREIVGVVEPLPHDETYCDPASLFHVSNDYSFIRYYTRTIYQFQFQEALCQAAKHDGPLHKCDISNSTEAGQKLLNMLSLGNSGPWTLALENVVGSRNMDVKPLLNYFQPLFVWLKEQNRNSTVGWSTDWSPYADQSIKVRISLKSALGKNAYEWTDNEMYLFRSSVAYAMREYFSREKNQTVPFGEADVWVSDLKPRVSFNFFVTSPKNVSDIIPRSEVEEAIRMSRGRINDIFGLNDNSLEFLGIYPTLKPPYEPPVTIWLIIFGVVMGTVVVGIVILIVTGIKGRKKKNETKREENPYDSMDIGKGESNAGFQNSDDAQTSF

clearance [1] [mL/min/kg] | Stabilty [2] | EC50 (Apelin receptor [3]) [nM] | half-life [4] [h] | AUC [5] [mg·min/mL] | Ki (Apelin receptor [6]) [nM] | EC50 (Apelin receptor [7]) [nM] | EC50 (Apelin receptor [8]) [nM] | half-life [9] [h] | EC50 (Apelin receptor [3]; hek293) [nM] | Ki (Apelin receptor [6]; hek293) [nM] | EC50 (Apelin receptor [7]; hek293) [nM] | EC50 (Apelin receptor [8]; hek293) [nM] | Compound | Activity (Rattus norvegicus) [mmHg]
27 | Stable | 2.8 | 7.3 | 0.12 | 0.08 | 36 | 3.8 | 0.433 |  |  |  |  | CCCC[C@H](NC(=O)[C@@H]1CCCN1C(=O)CNC(=O)[C@H](CCCCN)NC(=O)[C@H](Cc1cnc[nH]1)NC(=O)[C@H](CO)NC(=O)[C@H](CC(C)C)NC(=O)[C@H](CCCNC(=N)N)NC(=O)[C@@H]1CCCN1C(=O)[C@H](CCCNC(=N)N)NC(=O)[C@@H]1CCC(=O)N1)C(=O)N[C@@H](Cc1cccc2ccccc12)C(=O)NC(Cc1ccccc1)(Cc1ccccc1)C(=O)O (HELM PEPTIDE1{[Glp].R.P.R.L.S.H.K.G.P.[Nle].[O=C([C@H](Cc1cccc2ccccc12)N[*:1])[*:2]].[O=C(O)C(Cc1ccccc1)(Cc1ccccc1)N[*:1]]}$$$$V2.0) [listing 1 of 2 here] | 
 | Unstable |  | 0.2 |  |  |  |  |  | 17 | 0.18 | 38 | 3.8 | CCCC[C@H](NC(=O)[C@@H]1CCCN1C(=O)CNC(=O)[C@H](CCCCN)NC(=O)[C@H](Cc1cnc[nH]1)NC(=O)[C@H](CO)NC(=O)[C@H](CC(C)C)NC(=O)[C@H](CCCNC(=N)N)NC(=O)[C@@H]1CCCN1C(=O)[C@H](CCCNC(=N)N)NC(=O)[C@@H]1CCC(=O)N1)C(=O)N[C@@H](Cc1c[nH]c2ccccc12)C(=O)N[C@@H](Cc1ccccc1)C(=O)O | 
 |  |  |  |  |  |  |  |  |  |  |  |  | CCCC[C@H](NC(=O)[C@@H]1CCCN1C(=O)CNC(=O)[C@H](CCCCN)NC(=O)[C@H](Cc1cnc[nH]1)NC(=O)[C@H](CO)NC(=O)[C@H](CC(C)C)NC(=O)[C@H](CCCNC(=N)N)NC(=O)[C@@H]1CCCN1C(=O)[C@H](CCCNC(=N)N)NC(=O)[C@@H]1CCC(=O)N1)C(=O)N[C@H]1Cc2c([nH]c3ccccc23)CN([C@@H](Cc2ccccc2)C(=O)O)C1=O [listing 1 of 2 here] | 30
 |  |  |  |  |  |  |  |  |  |  |  |  | CCCC[C@H](NC(=O)[C@@H]1CCCN1C(=O)CNC(=O)[C@H](CCCCN)NC(=O)[C@H](Cc1cnc[nH]1)NC(=O)[C@H](CO)NC(=O)[C@H](CC(C)C)NC(=O)[C@H](CCCNC(=N)N)NC(=O)[C@@H]1CCCN1C(=O)[C@H](CCCNC(=N)N)NC(=O)[C@@H]1CCC(=O)N1)C(=O)N[C@@H](Cc1cccc2ccccc12)C(=O)NC(Cc1ccccc1)(Cc1ccccc1)C(=O)O (HELM PEPTIDE1{[Glp].R.P.R.L.S.H.K.G.P.[Nle].[O=C([C@H](Cc1cccc2ccccc12)N[*:1])[*:2]].[O=C(O)C(Cc1ccccc1)(Cc1ccccc1)N[*:1]]}$$$$V2.0) [listing 2 of 2 here] | 30
 |  | 88 | 1.3 |  | 1.1 | 67 | 2.5 |  |  |  |  |  | CCCC[C@H](NC(=O)[C@@H]1CCCN1C(=O)CNC(=O)[C@H](CCCCN)NC(=O)[C@H](Cc1cnc[nH]1)NC(=O)[C@H](CO)NC(=O)[C@H](CC(C)C)NC(=O)[C@H](CCCNC(=N)N)NC(=O)[C@@H]1CCCN1C(=O)[C@H](CCCNC(=N)N)NC(=O)[C@@H]1CCC(=O)N1)C(=O)N1CCC[C@H]1C(=O)N1Cc2ccccc2C[C@H]1C(=O)O | 
23 | Stable |  | 5.8 | 0.13 |  |  |  | 0.333 | 11 | 0.08 | 25 | 2.5 | CCCC[C@H](NC(=O)[C@@H]1CCCN1C(=O)CNC(=O)[C@H](CCCCN)NC(=O)[C@H](Cc1cnc[nH]1)NC(=O)[C@H](CO)NC(=O)[C@H](CC(C)C)NC(=O)[C@H](CCCNC(=N)N)NC(=O)[C@@H]1CCCN1C(=O)[C@H](CCCNC(=N)N)NC(=O)[C@@H]1CCC(=O)N1)C(=O)N[C@H]1Cc2c([nH]c3ccccc23)CN([C@@H](Cc2ccccc2)C(=O)O)C1=O [listing 2 of 2 here] | 
 |  | 178 | > 24 |  | 1.1 | 95 | 10 |  |  |  |  |  | CCCC[C@H](NC(=O)[C@@H]1CCCN1C(=O)CNC(=O)[C@H](CCCCN)NC(=O)[C@H](Cc1cnc[nH]1)NC(=O)[C@H](CO)NC(=O)[C@H](CC(C)C)NC(=O)[C@H](CCCNC(=N)N)NC(=O)[C@@H]1CCCN1C(=O)[C@H](CCCNC(=N)N)NC(=O)[C@@H]1CCC(=O)N1)C(=O)N[C@H](Cc1cccc2ccccc12)C(=O)N[C@H](Cc1cc(C2CCCC2)c(O)c(C2CCCC2)c1)C(=O)O | 
 |  | 10 | 6.3 |  | 0.16 | 34 | 4.1 |  |  |  |  |  | CCCC[C@H](NC(=O)[C@@H]1CCCN1C(=O)CNC(=O)[C@H](CCCCN)NC(=O)[C@H](Cc1cnc[nH]1)NC(=O)[C@H](CO)NC(=O)[C@H](CC(C)C)NC(=O)[C@H](CCCNC(=N)N)NC(=O)[C@@H]1CCCN1C(=O)[C@H](CCCNC(=N)N)NC(=O)[C@@H]1CCC(=O)N1)C(=O)N[C@H](Cc1cccc2ccccc12)C(=O)N1Cc2ccccc2C(C)(C)C1C(=O)O (stereo partly specified) | 
 |  | 25 | 7.8 |  | 1.01 | 96 | 6 |  |  |  |  |  | CCCC[C@H](NC(=O)[C@@H]1CCCN1C(=O)CNC(=O)[C@H](CCCCN)NC(=O)[C@H](Cc1cnc[nH]1)NC(=O)[C@H](CO)NC(=O)[C@H](CC(C)C)NC(=O)[C@H](CCCNC(=N)N)NC(=O)[C@@H]1CCCN1C(=O)[C@H](CCCNC(=N)N)NC(=O)[C@@H]1CCC(=O)N1)C(=O)N[C@H](Cc1cccc2ccccc12)C(=O)N1Cc2[nH]c3ccccc3c2C[C@@H]1C(=O)O | 
 |  | 111 | 5.3 |  | 0.4 | 44 | 4.3 |  |  |  |  |  | CCCC[C@H](NC(=O)[C@@H]1CCCN1C(=O)CNC(=O)[C@H](CCCCN)NC(=O)[C@H](Cc1cnc[nH]1)NC(=O)[C@H](CO)NC(=O)[C@H](CC(C)C)NC(=O)[C@H](CCCNC(=N)N)NC(=O)[C@@H]1CCCN1C(=O)[C@H](CCCNC(=N)N)NC(=O)[C@@H]1CCC(=O)N1)C(=O)N[C@H](Cc1cccc2ccccc12)C(=O)N1Cc2ccccc2C(C)C1C(=O)O (stereo partly specified) | 
 |  | 23 | 0.8 |  | 0.07 | 10 | 1 |  |  |  |  |  | CCCC[C@H](NC(=O)[C@@H]1CCCN1C(=O)CNC(=O)[C@H](CCCCN)NC(=O)[C@H](Cc1cnc[nH]1)NC(=O)[C@H](CO)NC(=O)[C@H](CC(C)C)NC(=O)[C@H](CCCNC(=N)N)NC(=O)[C@@H]1CCCN1C(=O)[C@H](CCCNC(=N)N)NC(=O)[C@@H]1CCC(=O)N1)C(=O)N1CCC[C@H]1C(=O)N1Cc2ccccc2C[C@@H]1C(=O)O | 
 |  |  | 0.4 |  |  |  |  |  | 9.2 | 0.12 | 41 | 4.4 | CCCC[C@H](NC(=O)[C@@H]1CCCN1C(=O)CNC(=O)[C@H](CCCCN)NC(=O)[C@H](Cc1cnc[nH]1)NC(=O)[C@H](CO)NC(=O)[C@H](CC(C)C)NC(=O)[C@H](CCCNC(=N)N)NC(=O)[C@@H]1CCCN1C(=O)[C@H](CCCNC(=N)N)NC(=O)[C@@H]1CCC(=O)N1)C(=O)N[C@@H](Cc1cccc2ccccc12)C(=O)N[C@@H](Cc1ccccc1)C(=O)O | 
 |  | 15 | 3.4 |  | 0.09 | 32 | 1.6 |  |  |  |  |  | CCCC[C@H](NC(=O)[C@@H]1CCCN1C(=O)CNC(=O)[C@H](CCCCN)NC(=O)[C@H](Cc1cnc[nH]1)NC(=O)[C@H](CO)NC(=O)[C@H](CC(C)C)NC(=O)[C@H](CCCNC(=N)N)NC(=O)[C@@H]1CCCN1C(=O)[C@H](CCCNC(=N)N)NC(=O)[C@@H]1CCC(=O)N1)C(=O)N[C@@H](Cc1cccc2ccccc12)C(=O)N1Cc2ccccc2C[C@@H]1C(=O)O | 

Source: ChEMBL document CHEMBL4808162, “Constraining the Side Chain of C-Terminal Amino Acids in Apelin-13 Greatly Increases Affinity, Modulates Signaling, and Improves the Pharmacokinetic Profile” (J Med Chem, 2021)
